From PubChem
5HT1E antag: 5-HT1E receptor antagonists, primary screen, cell-based, HTS. 65,000 tested, 0.99% active. AID 571, 2007. 5-hydroxytryptamine receptor 1E (Homo sapiens), P28566. CHO 5-HT1E Ga15 NFAT-bla reporter, FRET, antagonist. inhibition, % at 6 µM;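 active = inhibition above a set limit, the mean inhibition across every tested compound plus 3 SD, cut at about 29% in these data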;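 also: signal is the 460 over 535 nm emission ratio of beta-lactamase substrate; 0% = agonist plus DMSO wells and 100% = wells without agonist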
Target sequence (P28566 whole entry, looked up): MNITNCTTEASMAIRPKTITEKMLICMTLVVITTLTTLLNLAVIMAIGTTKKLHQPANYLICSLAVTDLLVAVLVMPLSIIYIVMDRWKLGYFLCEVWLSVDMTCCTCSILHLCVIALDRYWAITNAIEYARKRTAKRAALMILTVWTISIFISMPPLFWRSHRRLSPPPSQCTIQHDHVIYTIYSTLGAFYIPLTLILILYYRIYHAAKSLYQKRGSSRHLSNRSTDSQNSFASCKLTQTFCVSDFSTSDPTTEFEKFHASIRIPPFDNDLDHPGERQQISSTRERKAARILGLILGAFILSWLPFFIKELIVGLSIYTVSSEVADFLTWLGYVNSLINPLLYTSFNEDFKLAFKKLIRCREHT
5HT1E ag: 5-HT1E receptor agonists, primary screen, cell-based, HTS. CHO 5-HT1E Ga15 NFAT-bla reporter, FRET; 0% DMSO wells, 100% control agonist wells. activation, % at 6 µM. 65,000 tested, 0.69% active;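 active = activation above a set limit, the screen-wide mean activation plus 3 SD, cut at about 8.5% in these data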;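 also: 100% = positive control agonist at 1 µM giving full maximal response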
5-HT1A blocker: human 5-HT1a receptor antagonists, primary screen, cell-based, CHO, Ga15 NFAT-bla reporter | 5-hydroxytryptamine receptor 1A (Homo sapiens), P08908 | CHO 5-HT1a Ga15 NFAT-bla reporter, antagonist mode | inhibition, % at 10 µM | 62,000 tested, 0.68% active | AID 612, 2007;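 active = inhibition above the mean of all tested compounds plus 3 SD, cut at about 43% in these data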;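 also: receptor stimulated by 5-CT agonist at 100 nM near EC80; beta-lactamase reporter measured by ratiometric fluorescence of a cleavable substrate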
HEK293 NFkB inh: inhibitors of PMA/ionomycin-induced NF-kB reporter, primary screen, antigen receptor NF-kB inhibitor project, cell-based, HEK-293 luciferase reporter, luminescence; HEK-293 NF-kB luciferase reporter; inhibition, % at 3 µM; 62,000 tested, 0.21% active; AID 465, 2006;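 active = inhibition above the mean of all tested compounds plus 3 SD, cut at about 40% in these data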;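 also: 0% = stimulated DMSO wells and 100% = 10 µM reference inhibitor 5653914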
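Material: HEK-293 cells with stable firefly luciferase reporter driven by four HIV NF-kB elements / Also added: PMA plus ionomycin mix as NF-kB-activating stimulus / Compound dosing: 3 µM once, 0.30% DMSO / Times: 1 h pretreatment, 16 h stimulation, 37 °C / Signal: luminescence / Evaluation: per-plate % inhibition versus controls / Benchmarks: DMSO and 10 µM reference inhibitor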
5HT1a ag: human 5-HT1a receptor agonists, primary screen, cell-based, CHO, Ga15 NFAT-bla reporter; AID 567, 2006; CHO 5-HT1a Ga15 NFAT-bla reporter, FRET ratio; 0% basal, 100% maximal reference agonist; 65,000 tested, 0.56% active; 5-hydroxytryptamine receptor 1A (Homo sapiens), P08908; activation, % at 10 µM;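 active = activation above the screen-wide mean activation plus 3 SD, cut at about 19% in these data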;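 also: 0% = DMSO wells and 100% = 5-CT at EC100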
Numbers without * were called inactive; x = not tested or not shown. Hits are enriched below; roughly 2.6% of the tested compounds scored in any of these assays.

SMILES	5HT1E antag	5HT1E ag	5-HT1A blocker	HEK293 NFkB inh	5HT1a ag
CCOC(=O)C1CCN(C(C)C(=O)c2c(C)[nH]c3cc(C)ccc23)CC1 (stereo not drawn)	4.2	0.3	4.7	9.6	-6.5
c1ccc2c(CCNCc3ccc4c(c3)OCO4)c[nH]c2c1	3.1	1.6	5.2	2.4	-1.6
Cn1c(O)c(C=NCCOc2ccc(Cl)cc2)c(=O)n(C)c1=O	30.1*	0.7	-19.2	9.3	0.2
CCN1CCC2(CCNC2)C1 (stereo not drawn)	3.0	0.6	6.8	9.6	-3.4
CCCCSP1(=S)NCCCO1 (stereo not drawn)	2.2	-0.7	x	x	-2.0
